Converted amounts (≈) assume the structure as drawn. The source made the active and inactive calls. No cut-off for these calls is given here. A value given as a limit tells only on which side of the number the result lay.

Data set [1] has as its target T1, Alpha-1A adrenergic receptor (Homo sapiens, UniProt P35348).
T1 sequence (P35348 whole entry): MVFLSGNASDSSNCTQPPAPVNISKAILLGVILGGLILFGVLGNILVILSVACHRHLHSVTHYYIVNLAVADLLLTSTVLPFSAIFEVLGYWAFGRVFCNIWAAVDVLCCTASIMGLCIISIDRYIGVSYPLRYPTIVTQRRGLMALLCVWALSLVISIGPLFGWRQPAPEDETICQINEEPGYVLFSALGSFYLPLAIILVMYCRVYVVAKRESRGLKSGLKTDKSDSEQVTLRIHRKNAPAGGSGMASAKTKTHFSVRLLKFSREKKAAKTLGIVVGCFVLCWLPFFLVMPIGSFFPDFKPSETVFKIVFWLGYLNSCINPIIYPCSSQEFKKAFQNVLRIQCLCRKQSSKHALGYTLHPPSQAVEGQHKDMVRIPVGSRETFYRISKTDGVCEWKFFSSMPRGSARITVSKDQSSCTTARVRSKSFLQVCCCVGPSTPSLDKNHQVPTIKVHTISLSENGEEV
The data set can be described thus: Agonist activity at recombinant human alpha1A adrenergic receptor expressed in HEK293 cells assessed as intercellular Ca mobilization by Fura-2AM dye-based fluorescence assay. The class given is cell-based.

The target in data set [2] is T2, Beta-3 adrenergic receptor (Homo sapiens, UniProt P13945). Nature of the data set: Agonist activity at recombinant human beta3 adrenergic receptor expressed in CHO cells assessed as accumulation of cyclic AMP after 30 mins. The class given is cell-based.
Target sequence in this assay (P13945 whole entry): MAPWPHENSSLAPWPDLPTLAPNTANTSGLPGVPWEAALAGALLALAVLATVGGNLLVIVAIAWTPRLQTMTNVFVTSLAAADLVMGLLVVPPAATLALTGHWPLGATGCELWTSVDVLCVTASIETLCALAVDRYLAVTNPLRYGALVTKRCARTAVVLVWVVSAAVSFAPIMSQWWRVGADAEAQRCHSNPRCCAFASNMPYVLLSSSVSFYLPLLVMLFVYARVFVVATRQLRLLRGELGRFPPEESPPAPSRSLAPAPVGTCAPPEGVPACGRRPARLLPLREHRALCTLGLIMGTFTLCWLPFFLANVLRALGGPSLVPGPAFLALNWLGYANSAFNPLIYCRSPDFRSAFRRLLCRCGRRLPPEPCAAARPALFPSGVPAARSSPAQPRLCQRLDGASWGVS
Data set [3] deals with T2, Beta-3 adrenergic receptor. The data set can be described thus: Intrinsic activity at recombinant human beta3 adrenergic receptor expressed in CHO cells assessed as accumulation of cyclic AMP after 30 mins relative to isoproterenol. The class given is cell-based.
Target sequence in this assay (P13945 whole entry, looked up): as the sequence (P13945 whole entry) above
For the next data set, the species on record is Homo sapiens. Nature of the data set: Selectivity ratio of EC50 for recombinant human alpha1A adrenergic receptor to EC50 for recombinant human beta3 adrenergic receptor.
The target in data set [4] is T1, Alpha-1A adrenergic receptor. The data set can be described thus: Intrinsic activity at recombinant human alpha1A adrenergic receptor expressed in HEK293 cells assessed as intercellular Ca mobilization by Fura-2AM dye-based fluorescence assay relative to norepinephrine. The following applies: read-out: Intrinsic activity. The class given is cell-based.
For data set [5], the system named is Rattus norvegicus. The data set can be described thus: Cardiotoxicity in Sprague-Dawley rat assessed as decrease in mean blood pressure at 3 mg/kg, iv after 30 mins (reference value: 5.4 +/- 1.9%). The class given is toxicity, organism-based. Also on record: scale not given: the % may be the effect or the level left. The following applies: in vivo, 0.5 h.
The target of the next data set is CYP2D6 (Homo sapiens, UniProt P10635). Nature of the data set: Inhibition of CYP2D6 (unknown origin) at 10 uM relative to control. The class given is ADME.
The test system of data set [6] is Rattus norvegicus. The data set can be described thus: Cardiotoxicity in Sprague-Dawley rat assessed as increase in heart beat rate at 3 mg/kg, iv after 30 mins (reference value: 1.8 +/- 0.9%). The conditions noted are these: in vivo, 0.5 h. The class given is toxicity, organism-based.
Data set [7] has as its system Rattus norvegicus. Nature of the data set: Cardiotoxicity in Sprague-Dawley rat assessed as increase in mean blood pressure at 3 mg/kg, iv after 30 mins (reference value: 1 +/- 0.5%). The following applies: in vivo, 0.5 h. The class given is toxicity, organism-based.
A short description of data set [8]: Cmax in Sprague-Dawley rat at 5 mg/kg, po by LC-MS/MS analysis. The class given is ADME, organism-based. More on the design: dose 5 mg/kg, route oral. The conditions noted are these: in vivo. The essentials: (§1)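 Male Sprague-Dawley rats (n = 2 or 3) dosed orally at 5 mg/kg in saline or water (5 mL/kg). Blood taken from the subclavian vein at 0.5, 1, 2, 4, 6 and 8 h; plasma separated by centrifugation, stored at -20 °C, and drug levels measured by LC-MS/MS. Values are mean ± SD (n = 3) or the average of two experiments.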

Data set [9] can be described thus: Intrinsic clearance in human liver microsomes at 1 uM in presence of NADPH by LC-MS/MS analysis. The class given is ADME, microsome. The conditions noted are these: […]. The essentials: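 Pooled mixed-gender human liver microsomes (0.5 mg/mL) in 100 mM potassium phosphate pH 7.4 with NADPH-regenerating mix plus UDP-GA, test compound 1 µM, 15 min at 37 °C. Acetonitrile stop, LC-MS/MS. k from the remaining fraction. CLint,u is scaled with 48.8 mg protein/g liver and 25.7 g liver/kg, and corrected by fu from equilibrium dialysis (1 µM, 0.5 mg/mL, 6 h, 37 °C).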

The nature of data set [10]: Solubility of the compound at pH 6.8 buffer solution after 18 hrs by HPLC analysis. The class given is physicochemical.
The nature of data set [11]: Membrane permeability in MDCK cells at 50 uM after 60 mins by LC-MS/MS analysis. The class given is ADME, cell-based, Canis lupus familiaris. The following applies: dog, read-out: permeability.
The nature of data set [12]: Intrinsic clearance in Sprague-Dawley rat liver microsomes at 0.5 uM in presence of NADPH by LC-MS/MS analysis. The conditions noted are these: […]. The class given is ADME, microsome. The essentials: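 Pooled male Sprague-Dawley rat liver microsomes (0.5 mg/mL final) in 100 mM Tris-HCl pH 7.4 with NADPH-regenerating mix plus UDP-GA, test compound 0.5 µM, 20 min at 37 °C. Acetonitrile stop, LC-MS/MS. CLint,u is scaled with 44.8 mg protein/g liver and 40.0 g liver/kg, and corrected by fu from ultracentrifugation (160,000g, 16 h, 37 °C).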
(Microsomes from liver hold many membrane-bound enzymes, among them those of drug oxidation.)

A short description of data set [13]: Solubility of the compound at pH 1.2 buffer solution after 18 hrs by HPLC analysis. The class given is physicochemical.
Data set [14] is described as follows: AUC in Sprague-Dawley rat at 5 mg/kg, po by LC-MS/MS analysis. The class given is ADME, organism-based. The following applies: in vivo. The essentials: as §1
The target in data set [15] is T3, Beta-1 adrenergic receptor (Homo sapiens, UniProt P08588). Nature of the data set: Agonist activity at recombinant human beta1 adrenergic receptor expressed in CHO cells assessed as accumulation of cyclic AMP after 30 mins. The class given is cell-based.
Data set [16] concerns the target T4, Beta-2 adrenergic receptor (Homo sapiens, UniProt P07550). The data set can be described thus: Intrinsic activity at recombinant human beta2 adrenergic receptor assessed as accumulation of cyclic AMP after 30 mins relative to isoproterenol.
The target of data set [17] is T3, Beta-1 adrenergic receptor. The data set can be described thus: Intrinsic activity at recombinant human beta1 adrenergic receptor assessed as accumulation of cyclic AMP after 30 mins relative to isoproterenol. The conditions noted are these: 0.5 h.
In data set [18] the target is T4, Beta-2 adrenergic receptor. The data set can be described thus: Agonist activity at recombinant human beta2 adrenergic receptor expressed in CHO cells assessed as accumulation of cyclic AMP after 30 mins. The class given is cell-based.
A short description of data set [19]: Half life in Sprague-Dawley rat at 5 mg/kg, po by LC-MS/MS analysis. The class given is ADME, organism-based. The conditions noted are these: in vivo. The essentials: as §1
In data set [20] the target is Adrenoceptor beta 3 (Callithrix jacchus) (UniProt F6XZF4). Nature of the data set: Agonist activity at beta3 adrenergic receptor in marmoset urinary bladder smooth muscle strips assessed as induction of KCl-precontracted muscle relaxation treated every 20 mins.
Chain of Adrenoceptor beta 3 (Callithrix jacchus) (F6XZF4 as listed by the source): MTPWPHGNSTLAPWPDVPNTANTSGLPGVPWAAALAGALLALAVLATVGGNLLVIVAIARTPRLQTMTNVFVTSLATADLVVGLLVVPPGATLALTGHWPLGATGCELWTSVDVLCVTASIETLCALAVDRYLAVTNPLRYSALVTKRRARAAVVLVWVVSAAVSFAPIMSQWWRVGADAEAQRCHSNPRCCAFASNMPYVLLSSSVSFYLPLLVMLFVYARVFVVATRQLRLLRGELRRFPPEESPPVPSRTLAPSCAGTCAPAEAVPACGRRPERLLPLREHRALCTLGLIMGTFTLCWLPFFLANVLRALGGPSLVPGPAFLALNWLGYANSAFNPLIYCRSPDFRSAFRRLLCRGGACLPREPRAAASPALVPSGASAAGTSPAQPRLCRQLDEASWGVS

T3 sequence (P08588 whole entry): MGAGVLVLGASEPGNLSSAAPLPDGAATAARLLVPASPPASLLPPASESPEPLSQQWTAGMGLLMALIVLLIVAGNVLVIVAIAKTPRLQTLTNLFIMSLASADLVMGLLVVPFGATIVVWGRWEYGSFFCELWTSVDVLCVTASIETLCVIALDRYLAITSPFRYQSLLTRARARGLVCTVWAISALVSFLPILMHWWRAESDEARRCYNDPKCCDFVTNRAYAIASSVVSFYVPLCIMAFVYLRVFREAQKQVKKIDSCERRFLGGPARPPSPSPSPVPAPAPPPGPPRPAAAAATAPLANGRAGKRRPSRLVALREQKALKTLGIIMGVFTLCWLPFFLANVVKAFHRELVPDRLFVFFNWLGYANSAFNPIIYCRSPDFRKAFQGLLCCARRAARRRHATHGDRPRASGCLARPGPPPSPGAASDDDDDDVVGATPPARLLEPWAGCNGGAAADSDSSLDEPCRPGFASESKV
T4 sequence (P07550 whole entry): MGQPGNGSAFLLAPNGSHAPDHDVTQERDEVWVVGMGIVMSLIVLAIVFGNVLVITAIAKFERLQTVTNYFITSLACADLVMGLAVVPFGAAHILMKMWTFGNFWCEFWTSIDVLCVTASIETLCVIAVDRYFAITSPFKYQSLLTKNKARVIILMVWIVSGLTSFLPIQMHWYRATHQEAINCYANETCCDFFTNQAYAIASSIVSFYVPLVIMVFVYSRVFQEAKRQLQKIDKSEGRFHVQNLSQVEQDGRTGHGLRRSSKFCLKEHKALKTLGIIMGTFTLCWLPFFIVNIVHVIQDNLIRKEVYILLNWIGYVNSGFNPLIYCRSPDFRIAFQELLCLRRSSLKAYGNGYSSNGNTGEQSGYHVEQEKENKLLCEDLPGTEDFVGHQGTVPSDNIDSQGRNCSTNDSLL
Chain of CYP2D6 (P10635 whole entry): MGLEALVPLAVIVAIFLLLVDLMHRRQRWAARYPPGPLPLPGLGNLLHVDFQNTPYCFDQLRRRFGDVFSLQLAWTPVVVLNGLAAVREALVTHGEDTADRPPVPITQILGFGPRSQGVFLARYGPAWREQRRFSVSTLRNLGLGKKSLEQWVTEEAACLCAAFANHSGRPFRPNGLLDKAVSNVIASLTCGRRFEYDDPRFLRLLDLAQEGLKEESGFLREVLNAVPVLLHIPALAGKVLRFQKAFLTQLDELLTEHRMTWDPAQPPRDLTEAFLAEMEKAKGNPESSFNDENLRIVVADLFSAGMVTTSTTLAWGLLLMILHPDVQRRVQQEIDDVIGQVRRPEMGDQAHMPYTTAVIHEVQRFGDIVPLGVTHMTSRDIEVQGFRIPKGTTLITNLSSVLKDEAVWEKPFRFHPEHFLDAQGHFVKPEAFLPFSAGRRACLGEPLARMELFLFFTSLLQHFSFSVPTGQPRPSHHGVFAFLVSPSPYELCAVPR

For `Cc1n[nH]c2cc(OCCNC[C@H](O)c3cccc(NS(=O)(=O)C4CCCC4)c3)ccc12`, the EC50 in data set [1] was over 10 µM; in [2], 0.309 µM. For the same molecule, in data set [3], the Intrinsic activity was 58%. Moreover, the Ratio EC50 in the data set listed under Homo sapiens is over 32. In addition, the Emax in [4] is 0%.

With `Nc1nc(CC(=O)Nc2ccc(CCNC[C@H](O)c3ccccc3)cc2)cs1` [MIRABEGRON], the Activity with Rattus norvegicus [5] is 38.3%; in the data set on Rattus norvegicus [6], 10%; in the data set with Rattus norvegicus [7] it was 3.5%. The molecule further registered an inhibition at 10 µM against CYP2D6 of 87%.

On to `Cc1n[nH]c2cc(OCCNC[C@H](O)c3cccc(NS(C)(=O)=O)c3)ccc12`, for which the Cmax in [8] is 107 ng/mL. In addition, in data set [9], the CLint scaled at 1 µM was under 10 mL/min/kg. Besides, the solubility at 18 h in data set [10] amounted to 273 µM (≈ 110 µg/mL); in [13], 285 µM (≈ 115 µg/mL). Also, the Papp at 1 h, 50 µM in [11] stood at 2.4 ×10⁻⁶ cm/s. The CLint scaled at 0.5 µM in [12] came to 103 mL/min/kg. Moreover, the Ratio EC50 in the data set filed under Homo sapiens amounted to 10. For the same molecule, the Emax in data set [4] turned out to be 71%. The molecule also came in with an AUC in data set [14] of 542 ng·h/mL.

Take `CCCS(=O)(=O)Nc1cccc([C@@H](O)CNCCOc2ccc3c(C)n[nH]c3c2)c1`: the EC50 in data set [1] turned out to be 0.163 µM; in data set [2] it was 0.0065 µM. Further, the Intrinsic activity in data set [3] amounted to 79%. In the data set filed under Homo sapiens, the Ratio EC50 amounted to 25. Also, the Emax in data set [4] was found to be 84%.

Take `Cc1n[nH]c2cc(OCCNC[C@H](O)c3cccc(NS(=O)(=O)C4CC4)c3)ccc12`: the half-maximal effective concentration (EC50) in data set [1] is 1.25 µM; in data set [2], 0.043 µM. Also, the Intrinsic activity in data set [3] was 72%. The Ratio EC50 in the data set filed under Homo sapiens stood at 29. Also, in data set [4], the Emax came to 26%.

For the molecule `CS(=O)(=O)Nc1cccc([C@@H](O)CNCCOc2ccc3c(C4CCC4)n[nH]c3c2)c1`, the CLint scaled at 1 µM in [9] stood at 463 mL/min/kg. In addition, in data set [12], the CLint scaled at 0.5 µM came out at 641 mL/min/kg. For the same molecule, the Ratio EC50 in the data set listed under Homo sapiens was over 151. Moreover, the Emax in data set [4] stood at 4%.

Take `Cc1n[nH]c2cc(OCCNC[C@H](O)c3cccc(NS(=O)(=O)c4ccccc4)c3)ccc12`: the concentration for a half-maximal effect (EC50) in data set [1] was over 10 µM; in data set [15], over 10 µM; in data set [2], 0.0039 µM; in [18], over 10 µM. Moreover, the Intrinsic activity in data set [3] came out at 85%; in [17], 10%. The CLint scaled at 1 µM in data set [9] came out at 464 mL/min/kg. Also, the solubility at 18 h in data set [10] was found to be 229 µM (≈ 107 µg/mL); in data set [13] it was 300 µM (≈ 140 µg/mL). In addition, in [11], the Papp at 1 h, 50 µM amounted to 5.1 ×10⁻⁶ cm/s. The Ratio EC50 in the data set filed under Homo sapiens is over 2560. In addition, in [4], the Emax is 0%. In addition, the Emax at 0.5 h in data set [16] was found to be 0%.

Turning to `CC(C)c1n[nH]c2cc(OCCNC[C@H](O)c3cccc(NS(C)(=O)=O)c3)ccc12`, in data set [19], the half-life is 1.62 h. In [8], this molecule came in with a Cmax of 45.2 ng/mL. Besides, in data set [9], the CLint scaled at 1 µM came to 193 mL/min/kg. Further, the solubility at 18 h in data set [10] was 267 µM (≈ 115 µg/mL); in data set [13], 295 µM (≈ 128 µg/mL). Also, the Papp at 1 h, 50 µM in data set [11] was 4.1 ×10⁻⁶ cm/s. Besides, the CLint scaled at 0.5 µM in [12] is 211 mL/min/kg. The Ratio EC50 in the data set listed under Homo sapiens is over 769. Further, the Emax in data set [4] came out at 9.1%. Further, the Emax at 0.5 h in data set [16] stood at 5.6%. In data set [14], this molecule returned an area under the curve (AUC) of 200 ng·h/mL. Further, the Intrinsic activity in data set [17] was 11.9%.

With `Cc1n[nH]c2cc(OCCNC[C@H](O)c3cccc(NS(=O)(=O)C(C)C)c3)ccc12`, the EC50 stood at 1.76 µM in data set [1] and 0.07 µM in [2]. In addition, in data set [3], the Intrinsic activity was 90%. Moreover, the Ratio EC50 in the data set filed under Homo sapiens came out at 25. For the same molecule, the Emax in data set [4] was determined as 27%.

With `CC(C)NCC(O)c1ccc(O)c(O)c1` (configuration not stated), in [20], the outcome was Active.

Regarding `CCc1n[nH]c2cc(OCCNC[C@H](O)c3cccc(NS(C)(=O)=O)c3)ccc12`, the CLint scaled at 1 µM in data set [9] worked out at 42 mL/min/kg. In data set [12], the CLint scaled at 0.5 µM came out at 113 mL/min/kg. Further, the Ratio EC50 in the data set filed under Homo sapiens turned out to be 61. For the same molecule, the Emax in data set [4] turned out to be 31%.

The term EC50 denotes the concentration giving half of the maximal effect. As usually defined, the inhibition is the relative decrease from the control value, in per cent. As a reminder, the Cmax is the maximum level reached in the sampled fluid or tissue. As a reminder, the solubility is the dissolved amount per volume that the medium holds. In general, AUC refers to the area under the concentration-time curve, a measure of exposure. As a reminder, the half-life is the time in which the quantity being followed falls by half.
